Measured values gathered from unrelated publications.
Each line is one published result; the experiments were not run side by side.
Mode: inhibitor
PARP2: Poly [ADP-ribose] polymerase 2 (PARP2, Homo sapiens, UniProt Q9UGN5)
CDK2: Cyclin-dependent kinase 2 (CDK2, Homo sapiens, UniProt P24941)

Structure (SMILES) | target | test | IC50 [nM]
Cc1ccc(Cn2nnc3c4ccc(F)cc4c(=O)[nH]c32)cc1 | PARP2 | enzyme activity | > 10000
CN(C)CCNC(=O)c1ccc(-c2nc3ccc4[nH]ncc4c3c3c2CCCCC3)cn1 | CDK2 | enzyme activity | 210
O=c1[nH]c2c(nnn2Cc2ccccc2)c2ccc(F)cc12 | PARP2 | enzyme activity | > 10000
CN(C)CCNC(=O)c1ccc(-c2nc3ccc4[nH]ncc4c3c3c2CC(F)(F)CC3)cc1 | CDK2 | enzyme activity | 109
CC(=O)N1C(=O)NC(C)=C(C(=O)OCC(C)C)C1c1cccc([N+](=O)[O-])c1 (racemic) | Voltage-dependent L-type calcium channel subunit alpha-1C (Cacna1c, Rattus norvegicus, UniProt P22002) | ion current, patch clamp | 1300
Cc1cc(O)c(-c2ccc([C@@H](C)CN(C)C)cc2)c2c1[nH]c(=O)c1sccc12 | Cyclin-dependent kinase 8, with cyclin C (CDK8, Homo sapiens, UniProt P49336) | enzyme activity | > 1000
CCNc1ccc(C(N)=O)cn1 | Nicotinamide N-methyltransferase (NNMT, Homo sapiens, UniProt P40261) | enzyme activity in cells | > 31600
CCCCCn1nnc2c3ccc(F)cc3c(=O)[nH]c21 | PARP2 | enzyme activity | > 10000
Cc1n[nH]c2ccc3nc(-c4ccc(C(=O)NCCN(C)C)cc4F)c4c(c3c12)CCCC4 | CDK2 | enzyme activity | 80
O=c1[nH]c2c(nnn2Cc2ccc(C(F)(F)F)cc2)c2ccc(F)cc12 | PARP2 | enzyme activity | > 10000
Cc1n[nH]c2ccc3nc(-c4ccc(C(=O)NCCN(C)C)cc4)c4c(c3c12)CCC(C)(C)C4 | CDK2 | enzyme activity | > 1000
Cn1cc(C2=C(c3cn(CCCSC(=N)N)c4ccccc34)C(=O)NC2=O)c2ccccc21 | Mitogen-activated protein kinase kinase kinase kinase 1 (MAP4K1, Homo sapiens, UniProt Q92918) | enzyme activity | 54.4
